Measured values published in ChEMBL document CHEMBL5653631, “A Potent and Selective ULK1 Inhibitor Suppresses Autophagy and Sensitizes Cancer Cells to Nutrient Stress” (iScience, 2018).

Experiments:
[1] = molecular target: T1, Eukaryotic elongation factor 2 kinase (Homo sapiens) (UniProt O00418); assay: Inhibition of human recombinant eEF2K at 500 nM related to control ULK1
T1 sequence (whole entry): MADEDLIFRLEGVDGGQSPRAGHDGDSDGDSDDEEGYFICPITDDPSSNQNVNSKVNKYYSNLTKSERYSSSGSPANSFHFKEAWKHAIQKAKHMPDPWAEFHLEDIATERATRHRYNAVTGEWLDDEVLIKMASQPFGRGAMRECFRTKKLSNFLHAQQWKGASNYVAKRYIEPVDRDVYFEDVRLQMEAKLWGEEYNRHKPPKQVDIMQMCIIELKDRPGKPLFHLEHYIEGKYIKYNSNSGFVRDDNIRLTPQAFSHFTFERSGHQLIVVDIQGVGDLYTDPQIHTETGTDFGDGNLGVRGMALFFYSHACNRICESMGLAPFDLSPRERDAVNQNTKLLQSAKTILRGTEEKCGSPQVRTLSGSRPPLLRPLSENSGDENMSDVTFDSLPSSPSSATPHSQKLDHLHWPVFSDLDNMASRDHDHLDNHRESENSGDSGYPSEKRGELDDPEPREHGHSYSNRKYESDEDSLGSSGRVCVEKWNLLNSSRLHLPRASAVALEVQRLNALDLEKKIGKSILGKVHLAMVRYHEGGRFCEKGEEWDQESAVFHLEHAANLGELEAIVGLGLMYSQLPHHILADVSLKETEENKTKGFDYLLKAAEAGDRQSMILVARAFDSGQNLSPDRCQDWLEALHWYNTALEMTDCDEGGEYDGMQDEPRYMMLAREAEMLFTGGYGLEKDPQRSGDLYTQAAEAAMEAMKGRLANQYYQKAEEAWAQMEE

[2] = molecular target: T2, Receptor-interacting serine/threonine-protein kinase 1 (Homo sapiens) (UniProt Q13546); assay: Inhibition of human recombinant RIPK1 at 500 nM in presence of ATP by radiometric assay relative to control
T2 sequence (whole entry): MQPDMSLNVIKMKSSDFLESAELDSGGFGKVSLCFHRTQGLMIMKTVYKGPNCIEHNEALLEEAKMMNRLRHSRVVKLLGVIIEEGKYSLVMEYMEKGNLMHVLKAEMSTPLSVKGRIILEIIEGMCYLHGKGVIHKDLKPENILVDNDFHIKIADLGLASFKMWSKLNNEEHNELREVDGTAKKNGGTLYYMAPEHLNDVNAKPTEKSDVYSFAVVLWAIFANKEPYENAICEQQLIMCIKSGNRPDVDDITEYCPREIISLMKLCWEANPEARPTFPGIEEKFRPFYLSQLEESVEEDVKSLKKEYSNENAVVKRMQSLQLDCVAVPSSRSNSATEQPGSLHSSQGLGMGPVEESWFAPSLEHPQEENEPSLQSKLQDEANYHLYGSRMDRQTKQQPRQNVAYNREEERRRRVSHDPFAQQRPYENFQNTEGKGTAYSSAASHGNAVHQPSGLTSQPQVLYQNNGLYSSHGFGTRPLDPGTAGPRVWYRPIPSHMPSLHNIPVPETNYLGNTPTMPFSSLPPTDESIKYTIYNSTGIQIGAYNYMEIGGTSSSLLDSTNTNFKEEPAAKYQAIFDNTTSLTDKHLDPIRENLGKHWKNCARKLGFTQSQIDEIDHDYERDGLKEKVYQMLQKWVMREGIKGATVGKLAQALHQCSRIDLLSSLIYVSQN

[3] = molecular target: T3, Tyrosine-protein kinase ZAP-70 (Homo sapiens) (UniProt P43403); assay: Inhibition of human recombinant ZAP70 at 500 nM in presence of ATP by radiometric assay relative to control
T3 sequence (whole entry): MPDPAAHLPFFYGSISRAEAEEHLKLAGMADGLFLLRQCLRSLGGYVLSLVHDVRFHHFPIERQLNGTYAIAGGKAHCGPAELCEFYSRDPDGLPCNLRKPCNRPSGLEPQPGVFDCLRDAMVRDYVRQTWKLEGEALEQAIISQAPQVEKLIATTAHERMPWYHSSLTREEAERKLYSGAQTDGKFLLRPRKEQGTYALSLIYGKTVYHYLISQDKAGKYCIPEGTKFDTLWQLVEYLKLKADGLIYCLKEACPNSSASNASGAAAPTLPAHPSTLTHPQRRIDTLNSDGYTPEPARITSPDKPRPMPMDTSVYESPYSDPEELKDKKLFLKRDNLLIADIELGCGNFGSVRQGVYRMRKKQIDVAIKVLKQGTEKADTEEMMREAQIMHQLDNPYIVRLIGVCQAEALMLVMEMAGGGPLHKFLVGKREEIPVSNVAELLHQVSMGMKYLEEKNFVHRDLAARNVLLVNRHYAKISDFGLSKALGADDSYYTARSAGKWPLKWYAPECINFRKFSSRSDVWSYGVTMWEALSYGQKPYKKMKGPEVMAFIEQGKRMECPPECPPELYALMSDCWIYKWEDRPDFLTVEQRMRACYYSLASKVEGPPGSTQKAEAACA

[4] = molecular target: Serine/threonine-protein kinase pim-2 (Homo sapiens) (UniProt Q9P1W9); assay: Inhibition of human recombinant PIM2 at 15 nM in presence of ATP by radiometric assay relative to control
[5] = molecular target: T4, Aurora kinase C (Homo sapiens) (UniProt Q9UQB9); assay: Inhibition of human recombinant AurC at 15 nM in presence of ATP by radiometric assay relative to control
T4 sequence (whole entry): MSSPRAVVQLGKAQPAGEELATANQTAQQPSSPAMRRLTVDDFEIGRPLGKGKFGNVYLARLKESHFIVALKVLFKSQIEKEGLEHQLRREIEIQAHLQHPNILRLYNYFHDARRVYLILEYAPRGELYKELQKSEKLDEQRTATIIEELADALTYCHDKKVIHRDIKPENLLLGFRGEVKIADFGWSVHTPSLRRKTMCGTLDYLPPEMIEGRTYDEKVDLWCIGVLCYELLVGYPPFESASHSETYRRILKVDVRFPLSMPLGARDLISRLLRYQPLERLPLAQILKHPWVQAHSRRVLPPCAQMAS
How it was run: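 Part of a radiometric in vitro activity panel of 327 recombinant human kinases. Each kinase was tested in duplicate at one inhibitor concentration. Activity remaining was expressed as a percentage of the vehicle control, and percent inhibition was taken as 100 minus that value.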

[6] = molecular target: Serine/threonine-protein kinase PAK 6 (Homo sapiens) (UniProt Q9NQU5); assay: Inhibition of human recombinant PAK6 at 15 nM related to control ULK1
[7] = molecular target: Protein-tyrosine kinase 2-beta (Homo sapiens) (UniProt Q14289); assay: Inhibition of human recombinant PYK2 at 15 nM related to control ULK1
Sequence of Protein-tyrosine kinase 2-beta (Homo sapiens) (Q14289 whole entry, looked up): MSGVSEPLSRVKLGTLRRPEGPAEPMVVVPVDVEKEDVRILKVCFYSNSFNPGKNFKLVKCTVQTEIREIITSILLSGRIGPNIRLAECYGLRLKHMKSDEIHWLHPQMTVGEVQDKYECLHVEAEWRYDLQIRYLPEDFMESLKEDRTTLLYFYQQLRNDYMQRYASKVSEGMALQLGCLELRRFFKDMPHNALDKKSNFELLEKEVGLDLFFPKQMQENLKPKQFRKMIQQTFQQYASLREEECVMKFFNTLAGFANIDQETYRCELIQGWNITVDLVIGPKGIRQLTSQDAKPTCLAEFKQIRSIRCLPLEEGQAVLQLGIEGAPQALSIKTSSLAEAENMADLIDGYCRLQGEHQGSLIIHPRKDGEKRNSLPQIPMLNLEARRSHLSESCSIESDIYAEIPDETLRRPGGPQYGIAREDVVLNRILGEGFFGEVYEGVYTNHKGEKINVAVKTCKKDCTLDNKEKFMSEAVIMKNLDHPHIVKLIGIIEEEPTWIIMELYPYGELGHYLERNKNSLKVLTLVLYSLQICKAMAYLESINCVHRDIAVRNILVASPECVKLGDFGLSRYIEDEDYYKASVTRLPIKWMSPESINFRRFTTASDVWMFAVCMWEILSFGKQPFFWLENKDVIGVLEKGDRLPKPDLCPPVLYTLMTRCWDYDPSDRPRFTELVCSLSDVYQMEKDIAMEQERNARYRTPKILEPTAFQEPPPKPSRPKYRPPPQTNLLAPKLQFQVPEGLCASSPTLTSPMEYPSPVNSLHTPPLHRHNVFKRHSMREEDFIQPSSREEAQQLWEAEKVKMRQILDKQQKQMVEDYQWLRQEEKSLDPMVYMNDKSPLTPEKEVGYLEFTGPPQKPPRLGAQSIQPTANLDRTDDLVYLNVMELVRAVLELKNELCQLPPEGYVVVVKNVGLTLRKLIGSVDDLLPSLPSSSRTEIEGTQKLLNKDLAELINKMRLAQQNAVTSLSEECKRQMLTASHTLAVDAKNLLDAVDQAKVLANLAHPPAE

Sequence of Serine/threonine-protein kinase PAK 6 (Homo sapiens) (Q9NQU5 whole entry, looked up): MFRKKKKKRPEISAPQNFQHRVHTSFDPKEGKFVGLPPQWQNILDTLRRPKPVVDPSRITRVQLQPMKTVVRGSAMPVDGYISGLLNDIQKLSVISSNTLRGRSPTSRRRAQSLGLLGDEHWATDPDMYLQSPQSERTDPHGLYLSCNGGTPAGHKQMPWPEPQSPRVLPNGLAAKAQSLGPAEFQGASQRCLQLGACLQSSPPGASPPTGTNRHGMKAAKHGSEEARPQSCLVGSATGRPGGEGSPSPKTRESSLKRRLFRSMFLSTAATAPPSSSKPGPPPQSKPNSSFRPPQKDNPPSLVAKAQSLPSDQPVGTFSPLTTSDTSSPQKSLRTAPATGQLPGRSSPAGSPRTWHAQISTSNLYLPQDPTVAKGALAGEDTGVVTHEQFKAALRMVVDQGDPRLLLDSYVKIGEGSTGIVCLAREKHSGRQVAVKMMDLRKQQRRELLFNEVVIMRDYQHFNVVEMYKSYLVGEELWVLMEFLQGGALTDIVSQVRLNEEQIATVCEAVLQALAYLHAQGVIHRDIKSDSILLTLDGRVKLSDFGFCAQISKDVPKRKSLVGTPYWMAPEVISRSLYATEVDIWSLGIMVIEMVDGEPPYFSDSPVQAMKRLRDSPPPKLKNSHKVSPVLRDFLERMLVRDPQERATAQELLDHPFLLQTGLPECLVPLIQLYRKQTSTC
Sequence of Serine/threonine-protein kinase pim-2 (Homo sapiens) (Q9P1W9 whole entry, looked up): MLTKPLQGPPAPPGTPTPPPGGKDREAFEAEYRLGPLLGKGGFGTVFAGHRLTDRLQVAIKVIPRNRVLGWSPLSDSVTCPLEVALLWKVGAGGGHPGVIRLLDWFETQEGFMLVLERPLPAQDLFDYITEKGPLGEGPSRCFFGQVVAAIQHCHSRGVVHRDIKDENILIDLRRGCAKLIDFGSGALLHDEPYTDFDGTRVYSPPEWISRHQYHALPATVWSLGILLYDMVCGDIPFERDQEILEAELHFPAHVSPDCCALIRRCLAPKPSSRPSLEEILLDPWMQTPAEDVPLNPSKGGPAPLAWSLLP

fold change (FC) [1] | inhibition [2] [%] | inhibition [3] [%] | inhibition [4] [%] | inhibition [5] [%] | fold change (FC) [6] | fold change (FC) [7] | Compound
0.19 | 7 | 1 |  |  |  |  | CNC(=O)c1ccccc1Oc1nc(Nc2cc(OC)c(OC)c(OC)c2)ncc1Br
 |  |  | 0 | 8 | 0 | 0 | CC(C)[C@H](NC(=O)c1cc(-c2cnn3cc(-c4ccc(OCCN5CCCCC5)cc4)cnc23)cs1)C(F)(F)F
